Hits are enriched below; roughly 2.4% of the tested compounds scored in any of these assays.
MC4R ag barr: human MC4R agonism via beta-arrestin | U2OS MC4R beta-arrestin complementation, luminescence; percent of melanotan II response, DMSO zero | activation, % at 8.9 µM | 360,000 tested, 0.98% active;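 active = activation above a per-plate cutoff, the mean activation of sample wells on that plate plus 3 SD, cut at about 8% in these data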
MOR-DOR inv ag: inverse agonist of human OPRM1-OPRD1 heterodimerization; inhibition, % at 9.3 µM; P35372+P41143; 340,000 tested, 0.21% active; cell-based MOR-DOR heterodimer luminescence, inverse agonism; in the data active = inhibition above about 22%, passing the limit was not always enough;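 note: 0% = cells with DMSO and 100% = wells without cells with DMSO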
Target sequence (P35372 whole entry, looked up): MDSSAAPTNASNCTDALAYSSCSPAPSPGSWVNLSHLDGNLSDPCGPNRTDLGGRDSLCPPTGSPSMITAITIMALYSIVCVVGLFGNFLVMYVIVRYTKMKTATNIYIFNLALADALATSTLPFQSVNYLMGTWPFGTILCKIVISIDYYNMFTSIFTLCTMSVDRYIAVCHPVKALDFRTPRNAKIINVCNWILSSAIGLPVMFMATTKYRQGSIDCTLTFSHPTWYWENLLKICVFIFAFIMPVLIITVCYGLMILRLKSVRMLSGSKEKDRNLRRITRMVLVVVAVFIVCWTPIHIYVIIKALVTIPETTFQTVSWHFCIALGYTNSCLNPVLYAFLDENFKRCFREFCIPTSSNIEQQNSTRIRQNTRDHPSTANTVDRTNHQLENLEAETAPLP
Target sequence (P41143 whole entry, looked up): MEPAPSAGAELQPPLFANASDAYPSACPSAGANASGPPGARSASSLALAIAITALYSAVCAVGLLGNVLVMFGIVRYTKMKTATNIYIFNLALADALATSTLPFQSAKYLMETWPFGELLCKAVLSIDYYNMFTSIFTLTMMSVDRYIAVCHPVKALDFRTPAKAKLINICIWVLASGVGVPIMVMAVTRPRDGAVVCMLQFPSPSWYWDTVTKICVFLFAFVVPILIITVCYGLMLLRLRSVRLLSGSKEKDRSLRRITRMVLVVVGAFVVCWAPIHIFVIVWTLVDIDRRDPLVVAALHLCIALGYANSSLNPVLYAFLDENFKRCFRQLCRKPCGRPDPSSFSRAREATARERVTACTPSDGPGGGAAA
HTR5A inv ctr: HTR5A inverse agonism, opioid heterodimer counter-screen; 340,000 tested, 0.083% active; HTR5A cell line, luminescence; P47898; inhibition, % at 9.3 µM; in the data active = inhibition mostly above about 23%, no sharp cut-off; inactive = mostly below about 18%;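 note: 0% = cells with DMSO and 100% = no-cell wells with DMSO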
HTR5A ag ctr: HTR5A agonism, opioid heterodimer counter-screen; 340,000 tested, 0.61% active; HTR5A agonist assay, luminescence, cell-based; P47898; AID 504692; activation, % at 9.3 µM; in the data active = activation mostly above about 9.5%, no sharp cut-off; inactive = mostly below about 7.6%;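 note: 0% = cells with vehicle only and 100% = reference agonist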
MOR-DOR ag: agonists of human mu-delta opioid receptor heterodimerization; P35372+P41143; cells, OPRM1-OPRD1 heterodimerization, luminescence; activation, % at 9.3 µM; 340,000 tested, 0.3% active; in the data active = activation above about 18%;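 note: 0% = vehicle-treated cells and 100% = reference agonist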
MC4R antag cAMP: antagonists of human melanocortin 4 receptor (MC4R). inhibition, % at 6.5 µM. P32245. AID 540295. 360,000 tested, 0.48% active. MC4R-expressing cells, MTII-stimulated cAMP, LANCE TR-FRET;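 active = inhibition above its plate's cutoff, the mean of tested wells on that plate plus 3 SD, cut at about 29% in these data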;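 note: 0% = Melanotan II alone and 100% = Melanotan II plus saturating MCL0020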
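Material: human MC4R-expressing U2OS cells. Probe or stimulus: Melanotan II challenge. Dosing: 6.5 µM single dose. Times: 30-min compound, 1-h challenge, 1-h detection, room temperature. Technique: TR-FRET with Eu-cAMP and labeled anti-cAMP, 671 nm. Replication: singlicate.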
cAMP nonselect: U2OS forskolin cAMP inhibition counter-screen | shares compounds with MC4R antag cAMP | parental U2OS, LANCE TR-FRET | inhibition, % at 6.5 µM | 1,600 tested, 26% active | AID 602193;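 active = mean inhibition over triplicates above the low-control well mean plus 3 SD, set per campaign, cut at about 13% in these data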;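 note: signal is single emission at 671 nm which falls as cellular cAMP rises; 0% = forskolin-stimulated wells and 100% = buffer without forskolin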
MC4R cAMP antag: human MC4R cAMP antagonism confirmation; 1,600 tested, 27% active; shares compounds with MC4R antag cAMP; MC4R-expressing cells, MTII-stimulated cAMP, TR-FRET; inhibition, % at 6.5 µM; in the data active = inhibition above about 29%;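 note: 0% = agonist stimulated wells alone and 100% = agonist stimulated wells plus saturating reference antagonist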
Starred values were filed as active, the others as inactive; . = no result shown; + = active, no number.

SMILES | MC4R ag barr | MOR-DOR inv ag | HTR5A inv ctr | HTR5A ag ctr | MOR-DOR ag | MC4R antag cAMP | cAMP nonselect | MC4R cAMP antag
Cc1nc(=O)c(-c2ccccc2)c(C)n1-c1ccccc1 | 2 | 3 | 0 | 0 | -1 | 31* | -6 | -3
CC(=O)c1cccc(NC(=O)COC(=O)CCC(=O)c2cccs2)c1 | -1 | 4 | -2 | -1 | -1 | 8 | . | .
COc1ccc(C(=O)NC2CCSc3ccccc32)cc1 (stereo unspecified) | 0 | -11 | 9 | 3 | 2 | -2 | . | .
CCc1ncc(C)nc1CC | -1 | 11 | -22 | 4 | -2 | 4 | . | .
Cc1ccccc1OCC(=O)Nc1sc(C(=O)Nc2cccc(C)c2C)c(C)c1C#N | 0 | -3 | -7 | 1 | 0 | 105* | 2 | -3
O=C(CSc1nccc(=O)[nH]1)Nc1ccccc1Sc1ccccc1 | 1 | 0 | -2 | 1 | 0 | 31* | 0 | -12
COc1ccc(/C=N/NC(=O)C2COc3ccccc3O2)cc1OC (stereo unspecified) | 2 | -8 | 4 | -1 | 1 | 29* | -2 | -12
CCOC(=O)CSc1nnc(-c2ccc(NS(=O)(=O)c3ccc(C)cc3)cc2)o1 | -1 | -15 | -11 | 4 | 3 | 38* | 5 | 22
CC(C)CNC(=O)c1oc2ccccc2c1COc1ccccc1 | -1 | -38 | 11 | -4 | 5 | 19 | . | .
Cc1ccc(C(=O)OC(C)C(=O)NC2CCCCC2)cc1S(=O)(=O)N1CCCCC1 (stereo unspecified) | 0 | 7 | 11 | -5 | -2 | 4 | . | .
CC(=O)Nc1ccc(OCC(=O)N2CCC(Cc3ccccc3)CC2)cc1 | 0 | 8 | 4 | -1 | -2 | 6 | . | .
C[N+](C)(C)CCOP(=O)(O)OP(=O)([O-])OC[C@H]1O[C@@H](n2ccc(N)nc2=O)[C@H](O)[C@@H]1O | 0 | 6 | -30 | -1 | -1 | 6 | . | .
COC(=O)Cn1c(CN2CCN(c3ccc(F)cc3)CC2)nc2c1c(=O)n(C)c(=O)n2C | 1 | -11 | 17 | -2 | 2 | 29* | 4 | 11
CCN(CC)c1ccc(NC(=O)CNCc2ccccc2Cl)c(C)c1 | 1 | -2 | 6 | -2 | 1 | 3 | . | .
O=C(NC(=S)Nc1cc(S(=O)(=O)N2CCOCC2)ccc1N1CCOCC1)c1ccco1 | -4 | 17 | 0 | 1 | -3 | 37* | 1 | -7
CS(=O)(=O)c1ccc(C(=O)OCC(=O)NC23CC4CC(CC(C4)C2)C3)cc1[N+](=O)[O-] | -4 | -3 | -9 | 4 | 0 | 50* | 4 | 62*
O=C(OCC(=O)N1CCCC1=O)c1nc(Cl)c(Cl)c(Cl)c1Cl | -4 | 4 | 13 | 0 | -1 | 29* | 23* | 47*
O=C(Nc1ccccc1N1CCCCC1)c1ccc(Cl)c([N+](=O)[O-])c1 | 1 | -26 | -21 | 10 | 5 | 41* | 3 | 51*
O=C(O)CC1(CC(=O)NCc2cc(F)cc3c2OCOC3)CCCCC1 | 0 | 14 | -21 | -4 | -3 | 4 | . | .
Cc1cccc(CS(=O)(=O)c2ncc(Cl)c(C(=O)NCc3ccccc3)n2)c1 | -5 | 28 | 28 | -5 | -5 | 52* | 27* | 57*
CC(OC(=O)c1ccc(S(C)(=O)=O)c([N+](=O)[O-])c1)C(=O)NC1C2CC3CC(C2)CC1C3 (stereo unspecified) | -2 | . | . | . | . | 29* | 8 | 21
O=C(NCCN1CCN(c2cccc(Cl)c2)CC1)Nc1ccccc1 | 1 | -17 | -10 | 3 | 4 | 14 | . | .
COCCCC1CCN(Cc2nc(-c3ccccc3)no2)CC1 | 2 | -21 | -8 | 3 | 3 | 30* | 0 | -7
Cc1cccc(C)c1NC(=O)c1sc(N)nc1-c1ccccc1 | 1 | -10 | -3 | 1 | 2 | 30* | -3 | 5
O=C(COC(=O)CNC(=O)c1cccc(F)c1)NCCC1=CCCCC1 | -1 | 0 | -3 | 1 | 0 | 29* | 18* | 40*
SMILES | MC4R ag barr | MOR-DOR inv ag | HTR5A inv ctr | HTR5A ag ctr | MOR-DOR ag | MC4R antag cAMP | cAMP nonselect | MC4R cAMP antag
CCOCC(=O)Nc1ccccc1C(=O)O | -1 | -3 | -1 | -2 | 1 | 30* | 1 | -14
CCCNC(=O)c1ccc2c(c1)nc(C)n2-c1cccc(Cl)c1 | 1 | 9 | -1 | 0 | -2 | 17 | . | .
CC(=O)N1N=C(c2ccccc2)CC1c1cccs1 (stereo unspecified) | 0 | 13 | -4 | 1 | -3 | 29* | -3 | -15
CCC(CC)C(=O)N(C)c1c(C)nc2c(OCCOc3ccc(F)cc3)cccn12 | 2 | . | . | . | . | 30* | -1 | 2
COc1ccc(CC(=O)Oc2ccccc2Cl)cc1S(=O)(=O)N1CCOCC1 | -1 | 11 | 6 | -2 | -2 | 22 | . | .
CCCOc1ccc(-c2c(C(=O)N/N=C/c3ccccc3)nnn2-c2nonc2N)cc1 | 0 | 2 | -10 | 5 | 0 | 30* | 6 | 10
COc1ccc(S(=O)(=O)NNC(=O)c2cccs2)cc1 | 0 | -6 | 12 | -5 | 1 | 33* | 1 | -5
COc1ccc(-c2cn3c(C)c(C(=O)Nc4ccncc4)sc3n2)cc1 | -1 | -6 | -24 | 3 | 1 | -1 | . | .
CC1=NOC(=O)/C1=C/c1ccc(O)cc1 | 0 | 0 | 24 | -9 | 0 | 35* | -4 | -38
Cc1ccc(NC(=O)CSc2nnc(CNC(=O)c3cccs3)o2)cc1 | 1 | 6 | 19 | -7 | -1 | 31* | 0 | -4
O=C(CNC(=O)c1ccc(Cl)cc1)NCCCn1ccnc1 | 2 | 9 | -1 | 0 | -2 | 14 | . | .
O=C(c1ccc(N2C(=O)CCC2=O)cc1)N1CCCSC1=Nc1ccccc1 | 0 | . | . | . | . | -3 | . | .
O=C(COC(=O)c1cc(S(=O)(=O)N2CCOCC2)ccc1O)Nc1cc(S(=O)(=O)N2CCCC2)ccc1Cl | 1 | -2 | -22 | 7 | 0 | 30* | 4 | 8
O=C(NN/C(=N/S(=O)(=O)c1ccc(Cl)cc1)c1ccccc1)c1cccc(Cl)c1 | 3 | -14 | -9 | 3 | 3 | 21 | . | .

Bioassay records (PubChem BioAssay)
